Results reported in ChEMBL document CHEMBL4513216, “Probing the Open Global Health Chemical Diversity Library for Multistage-Active Starting Points for Next-Generation Antimalarials” (ACS Infect Dis, 2020).

Assay: Toxicity liver stage against HepG2, at 10uM
Type: cell-based
Set-up: test concentration 10 uM, cell line HepG2-A16-CD81EGFP
Settings: human, HepG2-A16-CD81EGFP cells; read-out: INHIBITION
Summary of the method: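 Uninfected HepG2-A16-CD81EGFP cells, 3 × 10^3 per well, 1536-well, plated on prespotted compound at 10 μM final, parasite-free screening media added to match infected plates; puromycin 10 μM positive, DMSO 0.5% negative; run in parallel with 48 h PbLuc assay at 37 °C, 5% CO2; viability by CellTiter-Glo luminescence, normalized to controls.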

| SMILES | cytotoxicity at 10 µM [%] |
| --- | --- |
| Cc1nc(CCN)cc(N2CCC(O)(c3ccc(Cl)cc3)CC2)n1 | -2.24 |
| CCc1ccc(NC(=O)N2C[C@@H]3C[C@H](C(=O)N4CCCC4)[C@H](C2)O3)cc1 | -6.71 |
| CCCN1CCC(N2CCOC(Cc3cccc(OC)c3)C2)CC1 (centres undefined) | 8.69 |
| CCn1cc(CN2CCC(CCC(=O)Nc3ccccc3Cl)CC2)cn1 | -0.99 |
| CC(C)C(C)NC(=O)Nc1cccn(C)c1=O (centres undefined) | -7.48 |
| Cc1cc(C(N)=O)nc(C2(C)CCCN2Cc2cnn(C)c2)n1 (centres undefined) | -23.6 |
| CCOC1CCN(C(=O)NCc2ccc(CN3CCOCC3)cc2)CC1 | 7.31 |
| CCOC(=O)C1CCCN(c2nccc(-n3nc(C)cc3C)n2)C1 (centres undefined) | -11 |
| Cc1cccc(C(=O)N2C[C@@H]3C(CC(=O)Nc4cccnc4)[C@@H]3C2)n1 (some centres undefined) | -0.39 |
| CNC(=O)[C@H]1C[C@H]2CN(Cc3ccc(OC)cc3)C[C@@H]1O2 | 3.02 |
| CC(=O)Nc1nc(C(=O)Nc2ccc(F)cc2)cs1 | 6.47 |
| O=C(O)[C@@H]1CN(Cc2ccc3nsnc3c2)C[C@H]1c1cccnc1 | 4.46 |
| O=C(Nc1nncs1)NC1CCOc2ccccc21 (centres undefined) | -10.4 |
| CCn1nc(C)c2ncnc(N(C)C)c21 | 3.18 |
| CN(C(=O)Cn1nc(-c2ccc(F)cc2)ccc1=O)C1CCS(=O)(=O)C1 (centres undefined) | -3.57 |
| COc1cc(CN2CCN(c3cccc(OC)c3)C(=O)C2)cc(OC)c1 | -11.7 |
| O=C(C1CC(=O)N(C2CC2)C1)N1CCN(CCn2cccc2)CC1 (centres undefined) | -12 |
| CNS(=O)(=O)CCCn1nnc(-c2ccc(F)c(C)c2)n1 | -1.52 |
| COCCCNC(=O)c1c(-n2cnnn2)sc2c1CCC2 | 11.4 |
| COc1cc(C(=O)N2CCCC(n3ccnc3)C2)cc2c1OCCO2 (centres undefined) | -5.28 |
| Nc1ncc(-c2cccc(NC(=O)[C@@H]3CCCCN3)c2)cn1 | 1.86 |
| Cc1cc2c(=O)n3c(nc2s1)CCN(C(=O)c1ccnn1C)CC3 | -4.08 |
| O=C(C(c1ccc(F)cc1)N1CCCCC1)N1CCn2cncc2C1 (centres undefined) | -0.628 |
| COc1ccc(NC(=O)c2nc3ccccc3n(C)c2=O)cc1OC | -7.36 |
| CC1CCN(c2ccc(C(=O)N3CCCC3c3ccc[nH]3)cn2)CC1 (centres undefined) | 2.84 |
| COc1ccccc1C(NC(=O)C1CCC1)c1noc(C)n1 (centres undefined) | 0.338 |
| Cc1nc(C(=O)N2CCOC(c3nc(C(C)C)n[nH]3)C2)c[nH]1 (centres undefined) | -1.58 |

| SMILES | cytotoxicity at 10 µM [%] |
| --- | --- |
| CN(CCCNC(=O)C1CCCN(C(N)=O)C1)S(C)(=O)=O (centres undefined) | -4.76 |
| Cc1nc(CN(C)C2CCN(Cc3nnc(C4CC4)o3)C2)no1 (centres undefined) | -5 |
| CCNC(=O)C1CCN(c2cc(CC)nc3ccnn23)C1 (centres undefined) | -8.24 |
| CN(C)[C@@H]1CN(C(=O)Cc2cccs2)[C@@H]2CCCO[C@H]12 | 5.93 |
| CC(C)CCN(C)C(=O)c1cnc2c(cnn2CC(C)C)c1 | -0.0554 |
| O=c1cc(-c2ccc(F)cc2)nc2n1CCCCC2 | -1.91 |
| c1cncc(-c2nnc(C3(c4ccc5c(c4)OCO5)CCOCC3)o2)c1 | 4.02 |
| Cc1nc(CC(=O)N2CCC[C@H]2c2nc(C(C)C)no2)cs1 | -14.2 |
| CCN1CCc2cc(-c3cncn3CC(=O)NC(C)(C)C)ccc21 | -18.9 |
| CN1CCCN(C(=O)c2cnc(C(C)(C)C)nc2O)CC1 | -0.0816 |
| CCCN1C(=O)CC(N2CCN(c3ccc(F)cc3)CC2)C1=O (centres undefined) | -3.03 |
| CN(C)C(=O)C1CCN(C2CCN(CC3CC3)CC2)CC1 | 4.55 |
| Cn1cc(CN2CCC(c3[nH]ncc3S(C)(=O)=O)C2)cn1 (centres undefined) | -4.55 |
| NC(=O)CN1CCCC(c2nccnc2Oc2cccc(F)c2)C1 (centres undefined) | -17.1 |
| O=C(Nc1cccc(CN2CCC(CO)CC2)c1)c1cc(Cl)c[nH]1 | -150 |
| O=C1CC(c2cccc(O)c2)c2c(c(C(=O)O)cn2-c2ccccc2)N1 (centres undefined) | 1 |
| COCCN(C)C[C@@H]1CN(C(=O)c2ccc(O)c(C)c2)C[C@@H]1CO | -11.8 |
| O=C(NCCOC1CCCC1)c1ccc(-c2ccco2)[nH]c1=O | -20 |
| O=C(O)c1ccn(-c2cccc(NC(=O)c3ccccc3Cl)c2)n1 | -139 |
| Cc1cc(-c2ccc(=O)n(C3CCN(C(=O)C4CCC4)CC3)n2)c(C)o1 | 4.22 |
| CNC(=O)c1nc(CN2CCOC(CCCC(C)C)C2)no1 (centres undefined) | -2.25 |
| COc1cccc(CC(=O)NCCc2nnc3n2CCCCC3)c1 | -18.4 |
| O=C(Nc1ccccc1Oc1cccc(F)c1)NC1CCS(=O)(=O)C1 (centres undefined) | -6.07 |
| O=C(NC1CCc2c(ccc(=O)n2CC2CC2)C1)c1cscn1 (centres undefined) | -104 |
| CNS(=O)(=O)c1ccc(C(=O)N2CCCC2c2ccncc2)o1 (centres undefined) | -6.23 |
| CCN(CC)c1ccc(CNC(=O)c2cccc(C)n2)cn1 | 9.47 |
| O=C(NCC(O)c1ccccc1C(F)(F)F)c1cccnc1 (centres undefined) | -2.9 |
